ChEMBL document CHEMBL1817604, “Synthesis and biological evaluation of 1-(4'-Indolyl and 6'-Quinolinyl) indoles as a new class of potent anticancer agents” (Eur J Med Chem, 2011)

Tests used:
KB = experiment: Antiproliferative activity against human KB cells after 72 hrs by methylene blue assay; format: functional, cell-based
Procedure, shortened: (§1)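 Lines kept in RPMI-1640 with 5% fetal bovine serum. Log-phase cells seeded at 5000 cells/mL/well in 24-well plates, then exposed to compound.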

[1] = Inhibition of bovine brain tubulin polymerization after 30 mins by turbidimetry analysis
[2] = Antiproliferative activity against human KB-VIN10 cells over-expressing P-gp 170/MDR1 after 72 hrs by methylene blue assay; format: functional, cell-based; settings: KB-VIN10, 72 h
Procedure, shortened: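 KB-VIN10 is a P-gp 170/MDR1-overexpressing subline derived from KB by continuous exposure to rising vincristine. It is maintained in growth medium with 10 nM vincristine. Log-phase cells seeded at 5000 cells/mL/well in 24-well plates before compound exposure.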

MKN-45 = experiment: Antiproliferative activity against human MKN45 cells after 72 hrs by methylene blue assay; format: functional, cell-based; settings: MKN-45, 72 h; procedure, shortened: as §1
HT-29 = experiment: Antiproliferative activity against human HT-29 cells after 72 hrs by methylene blue assay; format: functional, cell-based; settings: HT-29, 72 h; procedure, shortened: as §1
NCI-H460 = experiment: Antiproliferative activity against human H460 cells after 72 hrs by methylene blue assay; format: functional, cell-based; settings: NCI-H460, 72 h
Procedure, shortened: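 Log-phase cells seeded at 5000 cells/mL/well in 24-well plates, then exposed to compound.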

Bos taurus = organism: Bos taurus; experiment: Displacement of [3H]colchicine from biotin-labeled bovine brain tubulin at 5 uM after 2 hrs by liquid scintillation counter
[3] = Inhibition of tubulin polymerization
Procedure, shortened: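 Bovine brain MAP-rich tubulin, 4 mg/mL in 100 mM PIPES (pH 6.9), 2 mM MgCl₂, 1 mM GTP, […] per well, with test compound or 2% (v/v) DMSO control. Turbidity read at 350 nm, 37 °C, every 30 s for 30 min.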

Row | SMILES | IC50 (KB) [nM] | IC50 [1] [nM] | IC50 [2] [nM] | IC50 (MKN-45) [nM] | IC50 (HT-29) [nM] | IC50 (NCI-H460) [nM] | Activity (Bos taurus) [%] | IC50 [3] [µM]
1 | COc1cc2c(ccn2-c2cccc3c2ccn3C)c(OC)c1OC | 32 | 1700 | 25 | 40 | 44 | 49 | 83 | 
2 | COc1ccc(-n2ccc3c(OC)c(OC)c(OC)cc32)c(N)c1 | 102 | 4700 | 50 | 49 | 101 | 96 | 44 | 
3 | COc1cc2c(ccn2-c2ccc3occc3c2)c(OC)c1OC | 537 |  | 265 | 322 | 646 | 690 |  | 
4 | COc1ccc2ccc3cc(OC)c(OC)c(OC)c3c2c1 |  |  |  |  |  |  |  | > 40
5 | COc1cc2c(c(OC)c1OC)-c1ccc(OC)c(=O)cc1[C@@H](NC(C)=O)CC2 [COLCHICINE] | 10 |  | 121 | 12 | 15 |  |  | 
6 | COc1ccc(-n2ccc3c(OC)c(OC)c(OC)cc32)cc1N | 3250 |  | 1380 | 1540 | 4150 | 2390 |  | 
7 | COc1ccc2nc(-n3ccc4c(OC)c(OC)c(OC)cc43)ccc2c1 | 7370 |  | 9110 | 11500 | 3650 | 6170 |  | 
8 | COc1cc2c(ccn2-c2ccc3c(ccn3C)c2)c(OC)c1OC | 73 | 2700 | 53 | 40 | 74 | 76 | 65 | 
9 | COc1ccc(/C=C\c2cc(OC)c(OC)c(OC)c2)cc1O [COMBRETASTATIN A4] | 2 |  | 0.7 | 4.8 | 94 | 2.3 | 97 | 
10 | COc1cc2c(ccn2-c2ccc3ncncc3c2)c(OC)c1OC | 7950 |  | 3450 | 4310 | 8140 | 7520 |  | 
11 | COc1ccc2c(-n3ccc4c(OC)c(OC)c(OC)cc43)cn(C)c2c1 | 85 |  | 40 | 59 | 81 | 81 |  | 
12 | COc1cc2c(ccn2-c2ccc(N(C)C)cc2)c(OC)c1OC | 148 |  | 63 | 105 | 148 | 172 |  | 
13 | COc1ccc(-n2ccc3c(OC)c(OC)c(OC)cc32)cc1 | 186 |  | 135 | 145 | 179 | 198 |  | 
14 | COc1cc2c(ccn2-c2cccc3ncccc23)c(OC)c1OC | 900 |  | 535 | 682 | 921 | 955 |  | 
15 | COc1cc2c(ccn2-c2ccnc3ccccc23)c(OC)c1OC | 216 |  | 130 | 197 | 329 | 318 |  | 
16 | COc1ccc(-n2ccc3c(OC)c(OC)c(OC)cc32)cc1O | 131 |  | 68 | 5900 | 6400 | 737 |  | 
17 | COc1cc2c(ccn2-c2ccc3ncccc3c2)c(OC)c1OC | 18 | 2700 | 11 | 24 | 34 | 31 | 72 | 
